We go through 18 compounds from ChEMBL document CHEMBL2021879, “Novel pyrrolopyrimidine analogues as potent dipeptidyl peptidase IV inhibitors based on pharmacokinetic property-driven optimization” (Eur J Med Chem, 2012).

The nature of data set [1]: Apparent permeability from basolateral to apical side in human Caco2 cells at 10 uM after 60 mins by LC-MS/MS analysis. The settings on record: Caco-2. (Caco-2 cells form a polarised layer with tight junctions and transporters.)
Data set [2] in a line: Apparent permeability from apical to basolateral side in human Caco2 cells at 10 uM after 60 mins by LC-MS/MS analysis. The settings on record: Caco-2.
Data set [3] in a line: Metabolic stability in rat liver microsomes assessed as compound remaining at 1 uM after 30 mins by LC-MS/MS. Type of data set: ADME, Microsome. The settings on record: read-out: Stability.
The target of data set [4] is Dipeptidyl peptidase 4 (Homo sapiens, UniProt P27487). Nature of the data set: Inhibition of human DPP4 after 10 mins.
In data set [5] the target is Dipeptidyl peptidase 8 (Homo sapiens, UniProt Q6V1X1). Put plainly: Inhibition of DPP8.
Data set [6] addresses Dipeptidyl peptidase 9 (Homo sapiens, UniProt Q86TI2). Put plainly: Inhibition of DPP9.
A short description of data set [7]: Oral bioavailability in Sprague-Dawley rat at 20 to 25 mg/kg administered as single dose. Type of data set: ADME, organism-based. The settings on record: in vivo.
Data set [8] in a line: Half life in Sprague-Dawley rat at 20 to 25 mg/kg, po and […], iv administered as single dose. Type of data set: ADME, organism-based. The arrangement: dose 20-25 mg/kg, route oral. The settings on record: in vivo.
The test system of data set [9] is Mus musculus. Nature of the data set: Reduction of glucose excursions in C57Bl/6j lean mouse at 3 mg/kg, po measured after 45 mins by oral glucose tolerance test. Type of data set: functional, organism-based. The arrangement: dose 3 mg/kg. In short, it runs like this:
(§1)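 OGTT after oral treatment: C57BL/6j lean mice at 3 mg/kg, and ob/ob mice at 1, 3 and 10 mg/kg. Blood glucose followed over the glucose challenge; excursion expressed as AUC₀₋₁₂₀ change rate (percent inhibition).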

Data set [10] deals with Mus musculus. Nature of the data set: Reduction of glucose excursions in ob/ob type 2 diabetes mouse model at 1 mg/kg, po measured after 45 mins by oral glucose tolerance test. Type of data set: functional. The settings on record: 0.75 h. In short, it runs like this:
as §1

In data set [11] the test system is Mus musculus. Put plainly: Reduction of glucose excursions in ob/ob type 2 diabetes mouse model at 3 mg/kg, po measured after 45 mins by oral glucose tolerance test. Type of data set: functional. The settings on record: 0.75 h. In short, it runs like this: as §1
For data set [12], the system named is Mus musculus. Nature of the data set: Reduction of glucose excursions in ob/ob type 2 diabetes mouse model at 10 mg/kg, po measured after 45 mins by oral glucose tolerance test. The class given is functional. The settings on record: 0.75 h. An outline of the steps:
as §1

Data set [13] has as its target Voltage-gated inwardly rectifying potassium channel KCNH2 (Homo sapiens, UniProt Q12809).
A short description of data set [14]: Efflux ratio of apparent permeability from apical to basolateral side to basolateral to apical side in human Caco2 cells at 10 uM after 60 mins by LC-MS/MS analysis. The settings on record: Caco-2.
Data set [15] is described as follows: Metabolic stability in rat liver microsomes assessed as compound turnover at 1 uM after 30 mins by LC-MS/MS. Type of data set: ADME, Microsome. The settings on record: read-out: Drug metabolism. In short, it runs like this:
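Pooled rat liver microsomes, 30 min incubation; read-out is percent compound turnover (hepatic first-pass effect); mean of at least three independent determinations.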
For orientation: Liver microsomes are vesicles of endoplasmic reticulum, rich in cytochrome P450 enzymes.

Structures are written as SMILES. pIC50: −log10 of the molar value. The source made the active and inactive calls.

Chain of Dipeptidyl peptidase 8 (Q6V1X1 whole entry): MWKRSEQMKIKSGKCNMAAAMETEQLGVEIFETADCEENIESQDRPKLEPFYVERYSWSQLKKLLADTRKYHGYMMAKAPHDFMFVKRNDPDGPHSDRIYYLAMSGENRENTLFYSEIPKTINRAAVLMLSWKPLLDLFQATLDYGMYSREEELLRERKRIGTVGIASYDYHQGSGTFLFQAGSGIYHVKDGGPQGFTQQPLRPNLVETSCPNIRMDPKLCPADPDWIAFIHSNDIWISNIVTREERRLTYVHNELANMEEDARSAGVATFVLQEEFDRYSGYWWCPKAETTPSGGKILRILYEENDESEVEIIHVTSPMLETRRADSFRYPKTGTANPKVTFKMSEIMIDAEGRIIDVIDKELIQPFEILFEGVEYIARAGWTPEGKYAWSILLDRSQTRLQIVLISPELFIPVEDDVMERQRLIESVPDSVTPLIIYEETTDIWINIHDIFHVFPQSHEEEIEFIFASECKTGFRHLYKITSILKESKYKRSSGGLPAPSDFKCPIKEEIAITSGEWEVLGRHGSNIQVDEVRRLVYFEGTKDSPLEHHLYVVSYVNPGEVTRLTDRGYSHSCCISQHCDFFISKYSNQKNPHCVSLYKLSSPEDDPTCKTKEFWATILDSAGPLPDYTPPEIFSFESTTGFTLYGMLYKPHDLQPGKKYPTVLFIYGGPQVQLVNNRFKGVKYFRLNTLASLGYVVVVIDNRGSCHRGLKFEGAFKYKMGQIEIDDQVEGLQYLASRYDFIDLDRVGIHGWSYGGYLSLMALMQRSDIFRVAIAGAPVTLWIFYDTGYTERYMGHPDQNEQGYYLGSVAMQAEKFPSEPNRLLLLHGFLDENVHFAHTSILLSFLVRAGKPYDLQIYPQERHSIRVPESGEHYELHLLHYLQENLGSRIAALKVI
Chain of Dipeptidyl peptidase 4 (P27487 whole entry): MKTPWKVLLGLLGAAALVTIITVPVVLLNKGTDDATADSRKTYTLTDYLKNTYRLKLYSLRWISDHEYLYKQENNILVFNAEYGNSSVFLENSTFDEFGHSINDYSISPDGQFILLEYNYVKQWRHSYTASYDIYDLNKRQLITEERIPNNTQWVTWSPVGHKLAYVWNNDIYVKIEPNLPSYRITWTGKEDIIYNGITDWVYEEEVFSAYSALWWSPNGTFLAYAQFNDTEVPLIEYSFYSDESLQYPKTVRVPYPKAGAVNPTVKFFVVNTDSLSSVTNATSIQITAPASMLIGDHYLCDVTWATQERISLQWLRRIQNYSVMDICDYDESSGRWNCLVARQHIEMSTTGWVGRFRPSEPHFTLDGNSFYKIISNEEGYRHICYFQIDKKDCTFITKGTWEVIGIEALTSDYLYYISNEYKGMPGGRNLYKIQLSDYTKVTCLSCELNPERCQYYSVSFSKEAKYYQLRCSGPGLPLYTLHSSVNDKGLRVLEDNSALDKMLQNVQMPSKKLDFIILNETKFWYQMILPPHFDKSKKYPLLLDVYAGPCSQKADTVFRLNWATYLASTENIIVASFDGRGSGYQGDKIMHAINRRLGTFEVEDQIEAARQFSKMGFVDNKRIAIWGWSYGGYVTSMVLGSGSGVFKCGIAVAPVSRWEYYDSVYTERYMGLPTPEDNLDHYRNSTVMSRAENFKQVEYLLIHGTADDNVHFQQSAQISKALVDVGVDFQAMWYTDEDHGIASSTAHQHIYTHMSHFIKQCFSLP
Chain of Dipeptidyl peptidase 9 (Q86TI2 whole entry): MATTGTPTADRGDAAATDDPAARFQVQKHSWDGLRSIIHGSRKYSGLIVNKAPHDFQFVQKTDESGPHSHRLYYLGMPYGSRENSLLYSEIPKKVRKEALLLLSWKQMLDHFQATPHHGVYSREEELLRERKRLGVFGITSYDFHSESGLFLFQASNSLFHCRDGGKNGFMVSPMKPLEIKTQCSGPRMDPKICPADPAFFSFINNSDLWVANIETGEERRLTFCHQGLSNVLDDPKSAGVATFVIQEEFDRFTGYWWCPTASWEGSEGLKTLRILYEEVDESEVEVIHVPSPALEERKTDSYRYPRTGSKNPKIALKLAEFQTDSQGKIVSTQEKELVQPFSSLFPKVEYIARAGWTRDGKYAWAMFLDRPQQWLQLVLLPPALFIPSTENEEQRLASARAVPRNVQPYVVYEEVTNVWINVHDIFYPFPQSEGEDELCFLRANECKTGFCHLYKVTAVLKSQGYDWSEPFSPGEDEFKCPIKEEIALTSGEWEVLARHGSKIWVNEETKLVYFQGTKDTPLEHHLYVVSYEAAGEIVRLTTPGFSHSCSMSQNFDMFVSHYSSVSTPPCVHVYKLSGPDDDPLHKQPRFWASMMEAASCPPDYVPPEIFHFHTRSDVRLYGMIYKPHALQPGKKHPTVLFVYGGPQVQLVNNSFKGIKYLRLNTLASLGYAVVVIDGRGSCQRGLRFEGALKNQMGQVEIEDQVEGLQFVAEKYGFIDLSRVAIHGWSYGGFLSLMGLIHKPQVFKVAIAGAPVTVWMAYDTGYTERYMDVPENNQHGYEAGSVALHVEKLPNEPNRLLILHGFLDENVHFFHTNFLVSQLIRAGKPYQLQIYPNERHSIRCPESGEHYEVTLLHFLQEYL
Chain of Voltage-gated inwardly rectifying potassium channel KCNH2 (Q12809 whole entry): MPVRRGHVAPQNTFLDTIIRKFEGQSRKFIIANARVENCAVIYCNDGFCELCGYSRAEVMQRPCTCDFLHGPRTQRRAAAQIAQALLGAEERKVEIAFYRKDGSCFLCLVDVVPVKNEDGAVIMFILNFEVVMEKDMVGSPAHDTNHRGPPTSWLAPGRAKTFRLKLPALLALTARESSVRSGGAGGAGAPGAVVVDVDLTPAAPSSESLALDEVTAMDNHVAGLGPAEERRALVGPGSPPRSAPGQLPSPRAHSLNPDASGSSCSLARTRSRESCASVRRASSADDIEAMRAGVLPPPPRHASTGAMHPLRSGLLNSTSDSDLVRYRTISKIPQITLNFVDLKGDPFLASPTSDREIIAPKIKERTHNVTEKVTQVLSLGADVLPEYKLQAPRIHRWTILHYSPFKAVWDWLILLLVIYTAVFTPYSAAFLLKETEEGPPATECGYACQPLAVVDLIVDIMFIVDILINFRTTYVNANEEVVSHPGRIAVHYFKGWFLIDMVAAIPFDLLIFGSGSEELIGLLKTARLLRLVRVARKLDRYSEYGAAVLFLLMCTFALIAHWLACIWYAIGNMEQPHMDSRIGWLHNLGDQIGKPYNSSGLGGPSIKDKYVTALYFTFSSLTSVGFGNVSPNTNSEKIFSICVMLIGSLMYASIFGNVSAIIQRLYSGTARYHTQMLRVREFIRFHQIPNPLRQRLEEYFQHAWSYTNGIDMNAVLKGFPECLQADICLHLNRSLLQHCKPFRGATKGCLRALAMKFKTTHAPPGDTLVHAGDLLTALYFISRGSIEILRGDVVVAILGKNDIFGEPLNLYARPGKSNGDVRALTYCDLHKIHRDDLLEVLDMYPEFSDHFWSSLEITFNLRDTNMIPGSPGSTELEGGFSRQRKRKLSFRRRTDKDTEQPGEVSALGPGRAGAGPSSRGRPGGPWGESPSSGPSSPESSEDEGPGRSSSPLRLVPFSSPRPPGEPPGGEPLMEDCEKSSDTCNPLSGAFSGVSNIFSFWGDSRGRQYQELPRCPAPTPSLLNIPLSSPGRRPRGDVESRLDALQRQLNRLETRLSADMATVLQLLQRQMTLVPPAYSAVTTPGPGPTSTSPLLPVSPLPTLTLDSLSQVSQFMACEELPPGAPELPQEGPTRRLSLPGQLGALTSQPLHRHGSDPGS

Regarding `N#Cc1ccccc1Cn1c(N2CCC[C@@H](N)C2)nc2[nH]c(Br)cc2c1=O`, the Papp B→A (as a rule, how fast a substance crosses the layer from the basolateral side) at 1 h, 10 µM in [1] came to 11.4 ×10⁻⁶ cm/s. Moreover, the apical-to-basolateral permeability (Papp A→B) – broadly, the apparent permeability from the apical to the basolateral side of a cell layer – at 1 h, 10 µM in data set [2] stood at 5.48 ×10⁻⁶ cm/s. Also, the remaining at 0.5 h, 1 µM in [3] came to 71.9%. The pIC50 (in general, the negative decadic logarithm of the IC50, by convention in mol/L) in [4] is 8.58; in data set [5], under 4.60; in data set [6], under 4.60.
For `N#Cc1ccccc1Cn1c(N2CCC[C@@H](N)C2)nc2c(Br)c[nH]c2c1=O`, the Papp B→A at 1 h, 10 µM in [1] is 18.4 ×10⁻⁶ cm/s. The Papp A→B at 1 h, 10 µM in data set [2] came to 2.81 ×10⁻⁶ cm/s. For the same compound, the bioavailability – broadly, dose-corrected exposure relative to a reference, in per cent – in [7] amounted to 41%. In addition, the remaining at 0.5 h, 1 µM in data set [3] was found to be 78%. The negative logarithm of the IC50 (pIC50) in data set [5] is under 5.00; in data set [6], under 5.00; in data set [13], under 3.52. In addition, the half-life – broadly, the time needed for the level to fall by half in the phase considered – in [8] was 2 h. For the same compound, in data set [9], the inhibition result was “Active”. Besides, the inhibition in vivo (as a rule, the change of the read-out against control, counted positive when it falls) at 1 mg/kg in [10] amounted to 27.9%. Moreover, the inhibition in vivo at 3 mg/kg in data set [11] is 51.9%. Moreover, in [12], the inhibition in vivo at 10 mg/kg turned out to be 72.7%.
For the compound `Cn1c(Br)c(Br)c2c(=O)n(Cc3ccccc3C#N)c(N3CCC[C@@H](N)C3)nc21`, in data set [14], the efflux ratio – broadly, a quotient of directional permeabilities that is used to spot active efflux – at 1 h, 10 µM is 3.37. Further, the Papp B→A at 1 h, 10 µM in [1] is 8.41 ×10⁻⁶ cm/s. Further, in [2], the Papp A→B at 1 h, 10 µM came out at 2.5 ×10⁻⁶ cm/s. For the same compound, the remaining at 0.5 h, 1 µM in [3] was found to be 41%.
With `N#Cc1ccccc1Cn1c(N2CCC[C@@H](N)C2)nc2c(-c3ccncc3)c[nH]c2c1=O`, the efflux ratio at 1 h, 10 µM in data set [14] is 2.51. Also, in [1], the Papp B→A at 1 h, 10 µM was determined as 10.3 ×10⁻⁶ cm/s. Moreover, the apparent permeability from apical to basolateral (Papp A→B) at 1 h, 10 µM in data set [2] came to 4.13 ×10⁻⁶ cm/s. For the same compound, the remaining at 0.5 h, 1 µM in data set [3] stood at 28.1%.
Regarding `N#Cc1ccccc1Cn1c(N2CCC[C@@H](N)C2)nc2cc[nH]c2c1=O`, the efflux ratio at 1 h, 10 µM in [14] came out at 4.2. In addition, the apparent permeability from basolateral to apical (Papp B→A) at 1 h, 10 µM in [1] stood at 14.4 ×10⁻⁶ cm/s. The Papp A→B at 1 h, 10 µM in [2] was 3.44 ×10⁻⁶ cm/s. Besides, the remaining at 0.5 h, 1 µM in [3] stood at 39.2%.
As for `Cc1csc2c(=O)n(Cc3ccccc3C#N)c(N3CCC[C@@H](N)C3)nc12`, the remaining at 0.5 h, 1 µM in data set [3] stood at 0%.
Take `Cn1c(=O)cc(N2CCC[C@@H](N)C2)n(Cc2ccccc2C#N)c1=O`: the inhibition result in [9] is “Active”.
As to `N#Cc1ccccc1Cn1c(N2CCC[C@@H](N)C2)nc2c(-c3ccsc3)c[nH]c2c1=O`, the efflux ratio at 1 h, 10 µM in data set [14] is 11.4. In addition, the Papp B→A at 1 h, 10 µM in [1] was determined as 21.2 ×10⁻⁶ cm/s. Moreover, the Papp A→B at 1 h, 10 µM in data set [2] stood at 1.86 ×10⁻⁶ cm/s.
Compound `N#Cc1ccccc1Cn1c(N2CCC[C@@H](N)C2)nc2ccsc2c1=O` came in with a bioavailability in data set [7] of 23.3%. The remaining at 0.5 h, 1 µM in data set [3] was 6.6%. Besides, in data set [15], the metabolised at 0.5 h, 1 µM amounted to 93%. Also, the inhibition entry in data set [9] is “Active”.
For the compound `Cc1cc2c(=O)n(Cc3ccccc3C#N)c(N3CCC[C@@H](N)C3)nc2[nH]1`, the Papp B→A at 1 h, 10 µM in data set [1] is 9.36 ×10⁻⁶ cm/s. Also, the Papp A→B at 1 h, 10 µM in data set [2] stood at 4.36 ×10⁻⁶ cm/s. In addition, in [3], the remaining at 0.5 h, 1 µM came to 91.4%. In addition, the pIC50 was 7.86 in data set [4], under 4.60 in data set [5] and under 4.60 in [6].
Regarding `Cc1csc2nc(N3CCC[C@@H](N)C3)n(Cc3ccccc3C#N)c(=O)c12`, the remaining at 0.5 h, 1 µM in [3] is 3.27%.
With `N#Cc1ccccc1Cn1c(N2CCC[C@@H](N)C2)nc2[nH]c(-c3cccnc3)cc2c1=O`, the Papp B→A at 1 h, 10 µM in [1] came out at 6.01 ×10⁻⁶ cm/s. Besides, the Papp A→B at 1 h, 10 µM in data set [2] was determined as 2.55 ×10⁻⁶ cm/s. Moreover, the remaining at 0.5 h, 1 µM in data set [3] is 73.8%. For the same compound, the pIC50 in [4] is 8.63; in data set [5], under 5.00; in [6], under 5.00.
Regarding `N#Cc1ccccc1Cn1c(N2CCC[C@@H](N)C2)nc2[nH]ccc2c1=O`, the bioavailability in data set [7] was found to be 5.7%. Further, in data set [3], the remaining at 0.5 h, 1 µM was determined as 65.1%.
Turning to `N#Cc1ccccc1Cn1c(N2CCC[C@@H](N)C2)nc2scc(C(F)(F)F)c2c1=O`, the remaining at 0.5 h, 1 µM in [3] is 4.6%.
For the compound `N#Cc1ccccc1Cn1c(N2CCC[C@@H](N)C2)nc2[nH]c(-c3ccc(F)cc3)cc2c1=O`, the efflux ratio at 1 h, 10 µM in data set [14] is 45.3. Besides, the apparent permeability from basolateral to apical (Papp B→A) at 1 h, 10 µM in [1] came to 26.6 ×10⁻⁶ cm/s. Besides, in data set [2], the Papp A→B at 1 h, 10 µM came out at 0.59 ×10⁻⁶ cm/s.
`N#Cc1ccccc1Cn1c(N2CCC[C@@H](N)C2)nc2sccc2c1=O`: the remaining at 0.5 h, 1 µM in data set [3] was found to be 24.6%.
For the compound `Cn1ccc2c(=O)n(Cc3ccccc3C#N)c(N3CCC[C@@H](N)C3)nc21`, in data set [14], the efflux ratio at 1 h, 10 µM turned out to be 13.3. In data set [1], the Papp B→A at 1 h, 10 µM was 24.6 ×10⁻⁶ cm/s. For the same compound, in [2], the Papp A→B at 1 h, 10 µM came out at 1.84 ×10⁻⁶ cm/s.
In the case of `N#Cc1ccccc1Cn1c(N2CCC[C@@H](N)C2)nc2c(-c3cccnc3)c[nH]c2c1=O`, the efflux ratio at 1 h, 10 µM in data set [14] came out at 37.8. Besides, the Papp B→A at 1 h, 10 µM in data set [1] amounted to 11.3 ×10⁻⁶ cm/s. Moreover, in data set [2], the Papp A→B at 1 h, 10 µM stood at 0.3 ×10⁻⁶ cm/s.
